Test system: MS2 coat protein
Experiment: apparent Kd, MS2 coat protein; higher = weaker binding; RNA-MaP array; theophylline 2 mM where present
Method in brief: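 Green signal from SNAP-549-labelled MS2 coat protein was normalised to red-channel RNA signal and to the median Fmax of control clusters. The protein was titrated from 0.7 or 1.5 nM, doubling to 3 µM, without and then with constant ligand, over designs transcribed by stalled E. coli RNA polymerase on Illumina sequencing-chip clusters, in 100 mM Tris-HCl pH 7.5, 80 mM KCl, 4 mM MgCl2, BSA, DTT, yeast tRNA and Tween-20. The apparent Kd is the median of filtered per-cluster binding-curve fits.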

[1] = designed as: OFF switch for theophylline, no ligand
[2] = ligand present: theophylline, designed as: OFF switch for theophylline
[3] = designed as: ON switch for theophylline, no ligand
[4] = ligand present: theophylline, designed as: ON switch for theophylline

## ACAUGAGGAUCACCCAUGUGCCGUCUUGAUACCAGACGCGAAGUAGUCCCUUGGCAGCAACUACGUGACGGUCGCGCAUGUGUAG
[1]
  apparent Kd: 16.6 nM
[2]
  apparent Kd: 28.6 nM

## GCUGGGUGCGCAAGGACCUGGCGUUGCGAUACCAGCACGGUAACGUGCCCUUGGCAGCGCACAUGAGGAUCACCCAUGUGGUGUU
[1]
  apparent Kd: 276 nM
[2]
  apparent Kd: 310 nM

## CGUGAUCCCUGUGAUACCAGAAGUACAUGAGGAUCACCCAUGUCAAACACAAAACCAAGCUUCCCUUGGCAGCAUAGUCGUUAAG
[3]
  apparent Kd: 238 nM
[4]
  apparent Kd: 1310 nM

## UGCGAUUGCUCAGAUACCAGACAUGAGGAUCACCCAUGUACCAAGGUAAAGAAAUAACGUGUCCCUUGGCAGCUGAGCAAUCGCU
[1]
  apparent Kd: 10.2 nM
[2]
  apparent Kd: 98.4 nM

## CUGCCAUGCAGAGAUACCAGUGCGCUCAGCACAUGAGGAUCACCCAUGUUGGCUGCCGAUCACCCUUGGCAGCUCUGCAUGGCAG
[3]
  apparent Kd: 10.8 nM
[4]
  apparent Kd: 7.62 nM

## ACAUGAGGAUCACCCAUGUUCCUCGCCGAUACCAGUGAAGAAGAACGCCCUUGGCAGCGGAAAGAAUAUUUUGGAGAUGAGGUAU
[1]
  apparent Kd: 164 nM
[2]
  apparent Kd: 189 nM

## AGACAUGAGGAUCACCCAUGUAGCAUGGAUACCAGAUGUAGAUUUGUCCCUUGGCAGCUGUGGUAAAGUGAUGCAUUGCUCCUAG
[1]
  apparent Kd: 45.2 nM
[2]
  apparent Kd: 45.2 nM

## AUUUACAUGGUCAUAUAUAUAUCGUCAGAUACCAGACGAGAUAUUGUCCCUUGGCAGCUGUUACAUGAGGAUCACCCAUGUAAUU
[1]
  apparent Kd: 85.8 nM
[2]
  apparent Kd: 83.7 nM

## AUAUGAUCAUGGGAUACCAGAAAUGGUAUUCCUUUAUUUCUUACAUGAGGAUCACCCAUGUUCCCUUGGCAGCUUAUGAUCAUAU
[1]
  apparent Kd: 75 nM
[2]
  apparent Kd: 282 nM

## GCACCAGGUACGGAUACCAGCUAUAGGCCCUAUGGGCGACAUGAGGAUCACCCAUGUAAUGGCCCUUGGCAGCUGUACCUGGUGC
[3]
  apparent Kd: 169 nM
[4]
  apparent Kd: 11.3 nM

## CAUACUUGAUCCUAUGAGCCUAUUUGUGAUACCAGCAUCUAAAUUUGCCCUUGGCAGCACUAACAUGAGGAUCACCCAUGUUAUA
[1]
  apparent Kd: 34.9 nM
[2]
  apparent Kd: 71.8 nM

## UUUUUCGCGGGUGAUACCAGCAAAGCUGUACUGGUCUGGUACAUGAGGAUCACCCAUGUUUGCCCUUGGCAGCGCUCGGGAGAAG
[1]
  apparent Kd: 29.5 nM
[2]
  apparent Kd: 71.9 nM

## AAAUAAAUCACAUGAGGAUCACCCAUGGAUACCAGGCCUGGAAACAGCCCUUGGCAGCCACAUGAGGAUCACCCAUGUGCUAAUA
[1]
  apparent Kd: 213 nM
[2]
  apparent Kd: 219 nM

## UUAGAUAUGACGGAUACCAGCGUGUUGUAGAACAUGAGGAUCACCCAUGUAGUGAUCGAGCGCCCUUGGCAGCUGGUAUGUUUGG
[3]
  apparent Kd: 179 nM
[4]
  apparent Kd: 482 nM

## AUAAGUAAUGUCUCGUGUAUUAUUACAGAUACCAGACUAUCCUAUGUCCCUUGGCAGCUGGAUUACAUGAGGAUCACCCAUGUUG
[1]
  apparent Kd: 23.2 nM
[2]
  apparent Kd: 27.5 nM

## UCACAUGAGGAUCACCCAUGUACAGGCGAUACCAGCCGUACAUUGGGCCCUUGGCAGCGCAUCGAGACCUUUAUAAGCACCUCGG
[3]
  apparent Kd: 49.9 nM
[4]
  apparent Kd: 298 nM

## ACAUAGAGAUUAAUCGUGGGCAUACUCGAUACCAGUAUUUUAACCUACCCUUGGCAGCGACAUGAGGAUCACCCAUGUGAGAUGA
[1]
  apparent Kd: 22.2 nM
[2]
  apparent Kd: 39.5 nM

## ACGACGCAUAGUGAUACCAGUAGAACAUGAGGAUCACCCAUGUCUGUGACGCACAAAUUCUGCCCUUGGCAGCACUAUGCGUCAG
[3]
  apparent Kd: 11.4 nM
[4]
  apparent Kd: 33.3 nM

## CGUGUGCGUUCUGAUACCAGAGACAUGAGGAUCACCCAUGUCCGAUCGUCCUGCCUCAGACUCCCUUGGCAGCAGGUUUUGUGCU
[1]
  apparent Kd: 45.7 nM
[2]
  apparent Kd: 60.9 nM

## AGACAUGAGGAUCACCCAUGUAGCACGGAUACCAGAUCCAGAUUUAUCCCUUGGCAGCUGUGGUACAGCGUUGCAACGCUCCUAG
[1]
  apparent Kd: 18.8 nM
[2]
  apparent Kd: 29.4 nM

## ACUUCAUGAGGUGAUACCAGCCAAUGACAUGAGGACAUGAGGAUCACCCAUGUUUAUGUAGGCCCUUGGCAGCAUUGUAACAUGA
[3]
  apparent Kd: 59.4 nM
[4]
  apparent Kd: 52.3 nM

## GCACCAGGUACGGAUACCAGAAUUUGCCAAUUGGGUGAACAUGAGGAUCACCCAUGUUAUUUCCCUUGGCAGCCGUACCUGGUGC
[1]
  apparent Kd: 8.75 nM
[2]
  apparent Kd: 15.9 nM

## ACGAUAGGACAUGAGGAUCACCCAUGUGAUACCAGCCUGGAAACAGGCCCUUGGCAGCACAAAUACUCCAGAAACCUAUCGAAUA
[1]
  apparent Kd: 281 nM
[2]
  apparent Kd: 226 nM

## AAAAUAAAUAAAACACGUAACAUGAAGGAUACCAGCCAGAAAACUGGCCCUUGGCAGCCUCUACAUGAGGAUCACCCAUGUCGUG
[3]
  apparent Kd: 305 nM
[4]
  apparent Kd: 28 nM

## AGAAUACAUGUUUUAAUACGGUUUACUGAUACCAGUGUAUCUAUUCACCCUUGGCAGCAGAGACAUGAGGAUCACCCAUGUAUUA
[1]
  apparent Kd: 38.8 nM
[2]
  apparent Kd: 55.2 nM

Source: the EternaBench riboswitch data
